{"data": "Experimental data gathered from unrelated publications", "Adora1": "Adenosine receptor A1 (Adora1, Rattus norvegicus, UniProt P25099)", "Melanocortin receptor 5": "Melanocortin receptor 5 (Mus musculus, UniProt P41149)", "gyrB": "DNA gyrase subunit B (gyrB, Escherichia coli, UniProt P0AES6)", "CA9": "Carbonic anhydrase 9 (CA9, Homo sapiens, UniProt Q16790)", "PKN1": "Serine/threonine-protein kinase N1 (PKN1, Homo sapiens, UniProt Q16512)", "note": "Compare with care: the assays were run in different laboratories."}
{"SMILES": "CCC(C)N1CCCn2c1nc1c2c(=O)n(C)c(=O)n1C (centres unmarked)", "target": "Adora1", "observed": "ligand displacement", "technique": "radioligand", "notes": "cell membranes", "measurement": "Ki", "result": "≥ 25 µM"}
{"SMILES": "N=C(N)NCCC[C@H](NC(=O)[C@H](CC(=O)O)NC(=O)[C@H](Cc1c[nH]c2ccccc12)NC(=O)[C@H](CCCNC(=N)N)NC(=O)[C@@H](N)Cc1ccccc1)C(=O)N[C@@H](Cc1ccccc1)C(=O)O", "target": "Melanocortin receptor 5", "observed": "reporter gene", "mode": "agonist", "measurement": "EC50", "result": "6.73 µM"}
{"SMILES": "O=C(O)c1cccc(NC(=O)c2cc3ccccc3[nH]c2=O)c1", "target": "gyrB", "observed": "binding", "technique": "ITC", "measurement": "Kd", "result": "7 µM"}
{"SMILES": "N=C(N)NCCC[C@H](NC(=O)[C@H](CC(=O)O)NC(=O)[C@H](Cc1c[nH]c2ccccc12)NC(=O)[C@H](CCCNC(=N)N)NC(=O)[C@H](Cc1ccccc1)NC(=O)[C@@H](N)Cc1c[nH]cn1)C(=O)N[C@@H](Cc1ccccc1)C(=O)NCC(=O)O", "target": "Melanocortin receptor 5", "observed": "reporter gene", "mode": "agonist", "measurement": "EC50", "result": "0.76 µM"}
{"SMILES": "CCCN1CCCn2c1nc1c2c(=O)n(C)c(=O)n1C", "target": "Adora1", "observed": "ligand displacement", "technique": "radioligand", "notes": "cell membranes", "measurement": "Ki", "result": "3.87 µM"}
{"SMILES": "CSCC[C@H](NC(=O)[C@@H](NC(=O)[C@@H](N)Cc1ccc(O)cc1)C(C)C)C(=O)NCC(=O)N[C@@H](Cc1c[nH]cn1)C(=O)N[C@@H](Cc1ccccc1)C(=O)N[C@@H](CCCNC(=N)N)C(=O)N[C@@H](Cc1c[nH]c2ccccc12)C(=O)N[C@@H](CC(=O)O)C(=O)N[C@@H](CCCNC(=N)N)C(=O)N[C@@H](Cc1ccccc1)C(=O)O", "target": "Melanocortin receptor 5", "observed": "reporter gene", "mode": "agonist", "measurement": "EC50", "result": "0.13 µM"}
{"SMILES": "CNc1cccc2cc(C(=O)Nc3ccc(CC(=O)O)cc3)c(=O)[nH]c12", "target": "gyrB", "observed": "binding", "technique": "ITC", "measurement": "Kd", "result": "0.0047 µM"}
{"SMILES": "CCCCn1c(=O)c2[nH]c(C34CC5CC(CC3C5)C4)nc2n(CCCO)c1=O", "target": "Adora1", "observed": "ligand displacement", "technique": "radioligand", "notes": "cell membranes", "measurement": "Ki", "result": "0.000368 µM"}
{"SMILES": "Cc1cccnc1C(=O)Nc1ccc(N2C(=O)c3ccccc3C2=O)c(Cl)c1", "target": "Metabotropic glutamate receptor 4 (GRM4, Homo sapiens, UniProt Q14833)", "observed": "calcium signal", "mode": "agonist", "measurement": "EC50", "result": "> 10 µM"}
{"SMILES": "NS(=O)(=O)c1cc(C(=O)Nc2ccc(NC(=O)CCN3CCCCC3)cc2)ccc1Cl", "target": "CA9", "observed": "enzyme activity", "mode": "inhibitor", "measurement": "IC50", "result": "0.16 µM"}
{"SMILES": "Cc1cnc(-c2ccc(-c3ccc(NC(=O)Nc4c(F)cc(F)cc4F)cc3F)c3c2C(=O)NC3)[nH]1", "target": "Tyrosine-protein kinase HCK (HCK, Homo sapiens, UniProt P08631)", "observed": "binding", "technique": "competition with immobilised ligand", "measurement": "Kd", "result": "0.018 µM"}
{"SMILES": "CSCC[C@H](NC(=O)[C@@H](N)Cc1ccc(O)cc1)C(=O)N[C@@H](Cc1c[nH]cn1)C(=O)N[C@@H](Cc1ccccc1)C(=O)N[C@@H](CCCNC(=N)N)C(=O)N[C@@H](Cc1c[nH]c2ccccc12)C(=O)N[C@@H](Cc1ccccc1)C(=O)O", "target": "Melanocortin receptor 5", "observed": "reporter gene", "mode": "agonist", "measurement": "EC50", "result": "1.1 µM"}
{"SMILES": "Cn1cc(-c2ccc(N3CCN(C(=O)c4ccc(S(N)(=O)=O)c(Br)c4)CC3)c3cc[nH]c23)nn1", "target": "CA9", "observed": "enzyme activity", "mode": "inhibitor", "measurement": "IC50", "result": "0.0129 µM"}
{"SMILES": "N=C(N)NCCC[C@H](N)C(=O)N[C@@H](Cc1ccccc1)C(=O)NCC(=O)O", "target": "Melanocortin receptor 5", "observed": "reporter gene", "mode": "agonist", "measurement": "EC50", "result": "> 100 µM"}
{"SMILES": "CC(NC(=O)C(C)N1CCN(C(=O)c2cccc(O)c2)CC1)c1ccc(S(N)(=O)=O)cc1 (centres unmarked)", "target": "CA9", "observed": "enzyme activity", "mode": "inhibitor", "measurement": "IC50", "result": "0.75 µM"}
{"SMILES": "N=C(N)NCCC[C@H](NC(=O)[C@H](CC(=O)O)NC(=O)[C@H](Cc1c[nH]c2ccccc12)NC(=O)[C@H](CCCNC(=N)N)NC(=O)[C@H](Cc1ccccc1)NC(=O)[C@@H](N)Cc1c[nH]cn1)C(=O)N[C@@H](Cc1ccccc1)C(=O)O", "target": "Melanocortin receptor 5", "observed": "reporter gene", "mode": "agonist", "measurement": "EC50", "result": "1.87 µM"}
{"SMILES": "NS(=O)(=O)c1cc(CNC(=O)N(Cc2ccc(O)cc2)CC2CC2)ccc1F", "target": "CA9", "observed": "enzyme activity", "mode": "inhibitor", "measurement": "IC50", "result": "1.2 µM"}
{"SMILES": "CN1CCCn2c1nc1c2c(=O)n(C)c(=O)n1C", "target": "Adora1", "observed": "ligand displacement", "technique": "radioligand", "notes": "cell membranes", "measurement": "Ki", "result": "> 25 µM"}
{"SMILES": "Cc1nn(-c2ccccc2)c(C)c1C1COCCN1C(=O)c1ccc(Cl)c(S(N)(=O)=O)c1 (centres unmarked)", "target": "CA9", "observed": "enzyme activity", "mode": "inhibitor", "measurement": "IC50", "result": "0.155 µM"}
{"SMILES": "Cc1cc(Nc2nc(N[C@@H](C)c3ccc(F)cc3)c(C#N)cc2F)n[nH]1", "target": "PKN1", "observed": "enzyme activity", "mode": "inhibitor", "measurement": "IC50", "result": "0.213 µM"}
{"SMILES": "NS(=O)(=O)c1ccc(NC(=O)COC(=O)c2ccccc2Nc2cccc(C(F)(F)F)c2)cc1", "target": "CA9", "observed": "enzyme activity", "mode": "inhibitor", "measurement": "IC50", "result": "0.087 µM"}
{"SMILES": "CN(Cc1ccc(C(=O)O)cc1NC(=O)c1cc2ccccc2[nH]c1=O)C1CCCCC1", "target": "gyrB", "observed": "binding", "technique": "ITC", "measurement": "Kd", "result": "3.9 µM"}
{"SMILES": "N=C(N)NCCC[C@H](NC(=O)[C@H](CC(=O)O)NC(=O)[C@H](Cc1c[nH]c2ccccc12)NC(=O)[C@@H](N)CCCNC(=N)N)C(=O)N[C@@H](Cc1ccccc1)C(=O)NCC(=O)O", "target": "Melanocortin receptor 5", "observed": "reporter gene", "mode": "agonist", "measurement": "EC50", "result": "> 100 µM"}
{"SMILES": "CNc1cccc2cc(C(=O)NCc3ccc(C(=O)O)cc3)c(=O)[nH]c12", "target": "gyrB", "observed": "binding", "technique": "ITC", "measurement": "Kd", "result": "0.0093 µM"}
{"SMILES": "NS(=O)(=O)c1ccc(NC(=O)C(Cc2c[nH]c3ccccc23)NC(=O)c2cccs2)cc1 (centres unmarked)", "target": "CA9", "observed": "enzyme activity", "mode": "inhibitor", "measurement": "IC50", "result": "0.0372 µM"}
{"SMILES": "CCCC(C)N1CCCn2c1nc1c2c(=O)n(C)c(=O)n1C (centres unmarked)", "target": "Adora1", "observed": "ligand displacement", "technique": "radioligand", "notes": "cell membranes", "measurement": "Ki", "result": "> 25 µM"}
{"SMILES": "CCCCNc1ncc2c(-c3ccc(CN4CCN(C)CC4)cc3)cn([C@H]3CC[C@H](O)CC3)c2n1", "target": "PKN1", "observed": "enzyme activity", "mode": "inhibitor", "measurement": "IC50", "result": "0.053 µM"}
{"SMILES": "CNc1cccc2cc(C(=O)Nc3cccc(CC(=O)O)c3)c(=O)[nH]c12", "target": "gyrB", "observed": "binding", "technique": "ITC", "measurement": "Kd", "result": "0.037 µM"}
{"SMILES": "CN(c1ccccc1CNc1nc(Nc2ccc3c(c2)CC(=O)N3)ncc1C(F)(F)F)S(C)(=O)=O", "target": "PKN1", "observed": "enzyme activity", "mode": "inhibitor", "measurement": "IC50", "result": "0.129 µM"}
{"SMILES": "CCCCN1CCCn2c1nc1c2c(=O)n(CCC)c(=O)n1CCC", "target": "Adora1", "observed": "ligand displacement", "technique": "radioligand", "notes": "cell membranes", "measurement": "Ki", "result": "0.28 µM"}
{"SMILES": "CSCC[C@H](N)C(=O)NCC(=O)N[C@@H](Cc1c[nH]cn1)C(=O)N[C@@H](Cc1ccccc1)C(=O)N[C@@H](CCCNC(=N)N)C(=O)N[C@@H](Cc1c[nH]c2ccccc12)C(=O)N[C@@H](CC(=O)O)C(=O)N[C@@H](CCCNC(=N)N)C(=O)N[C@@H](Cc1ccccc1)C(=O)NCC(=O)O", "target": "Melanocortin receptor 5", "observed": "reporter gene", "mode": "agonist", "measurement": "EC50", "result": "0.094 µM"}
{"SMILES": "Cc1ccc(C)c(OCCCC(C)(C)C(=O)O)c1", "target": "Peroxisome proliferator-activated receptor alpha (Ppara, Mus musculus, UniProt P23204)", "observed": "reporter gene", "mode": "agonist", "technique": "luciferase", "measurement": "EC50", "result": "111 µM"}
{"SMILES": "NS(=O)(=O)c1ccc(NC(=S)N2CCN(C(=O)c3ccco3)CC2)cc1", "target": "CA9", "observed": "enzyme activity", "mode": "inhibitor", "measurement": "IC50", "result": "0.0372 µM"}
{"SMILES": "O=C(O)c1ccc(NC(=O)c2cc3ccccc3[nH]c2=O)cc1", "target": "gyrB", "observed": "binding", "technique": "ITC", "measurement": "Kd", "result": "0.73 µM"}
{"SMILES": "CCS(=O)(=O)Nc1ccc(Nc2c3ccccc3nc3cc(NC(=O)CCCC[C@@H]4SC[C@@H]5NC(=O)N[C@@H]54)ccc23)c(OC)c1", "target": "Lymphocyte antigen 6K (Homo sapiens, UniProt Q17RY6)", "observed": "binding", "technique": "SPR", "measurement": "Kd", "result": "4.7 µM"}
